# Source: ChEMBL document CHEMBL1154265, “Alkaloids from the leaves of Daphniphyllum subverticillatum” (J Nat Prod, 2009)
# Activity calls are given as the source filed them. No cut-off for these calls is given here.
# Experiments:
# [1] = system: HL-60; experiment: Cytotoxicity against human HL60 cells after 72 hrs by MTT assay; type: functional, cell-based
# How it was run: (§1)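 MTT read-out on HL-60 and P-388 cells, run to earlier published protocols, with pseudolaric acid B as the positive control; IC50 values reported.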
# [2] = system: P388; experiment: Cytotoxicity against mouse P388 cells after 72 hrs by MTT assay; type: functional, cell-based; how it was run: as §1
# [3] = system: A549; experiment: Cytotoxicity against human A549 cells after 72 hrs by sulforhodamine B assay; type: functional, cell-based
# How it was run: (§2)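 SRB staining on A-549, BEL-7402 and HMEC (human microvascular endothelial) cells, run to earlier published protocols, with pseudolaric acid B as the positive control; IC50 values reported.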
# [4] = system: Bel-7402; experiment: Cytotoxicity against human Bel7402 cells after 72 hrs by sulforhodamine B assay; type: functional, cell-based; how it was run: as §2
# [5] = system: HMEC; experiment: Cytotoxicity against human HMEC cells after 72 hrs by sulforhodamine B assay; type: cell-based; conditions: for Activity: human, hmec; how it was run: as §2
Compound,Activity [1],Activity [2],Activity [3],Activity [4],Activity [5],"IC50 ([1]; HL-60, 72 h) [µM]","IC50 ([2]; P388, 72 h) [µM]","IC50 ([4]; Bel-7402, 72 h) [µM]","IC50 ([5]; Homo sapiens, HMEC) [µM]"
CC[C@@]1(O)CC[C@@]2(CO1)[C@H]1CCC3=C4[C@H](C[C@@H]3O)[C@H](C(=O)OC)C[C@@]42CN(C)C1,inactive,inactive,inactive,inactive,Non-toxic,,,,
COC(=O)CC[C@]12C3=CCC[C@@H]3CC[C@@H]3C=N[C@@H]1[C@@H](C(C)C)CC[C@@]32C [DAPHNEZOMINE L METHYL ESTER],inactive,inactive,inactive,inactive,Non-toxic,,,,
CC(=O)O[C@@H]1CC[C@@]2(C)O[C@@H](O)[C@@]1(C)C2CC[C@@]12[C@@H]3NC4C(CC[C@@]45CCC[C@H]51)[C@]2(C)CC[C@@H]3C(C)C (stereo not given in full) [DAPHNILONGERIDINE],,,inactive,,,9.5,2.4,9.7,2.7
CC(C)[C@H]1CC[C@@]2(C)[C@@H]3C[C@@H](O)[C@]45CCC[C@H]4[C@@]2(CCC(=O)[C@]2(C)CO[C@]4(C)CCC2O4)[C@@H]1N5C3 [HYDROXYCODAPHNIPHYLLINE],inactive,inactive,inactive,inactive,Non-toxic,,,,
COC(=O)[C@@H]1C[C@@]23C(=O)[C@@H]4C[C@H]5N(C[C@@H](CCC6=C2[C@@H]1CC6)[C@]53COC(C)=O)C[C@H]4C [SUBDAPHNIDINE A],inactive,inactive,inactive,inactive,Non-toxic,,,,
